Molecules are shown by their SMILES.

Data set [1] concerns the target Delta-type opioid receptor (Rattus norvegicus) (UniProt P33533). In words: (§1) Displacement of [3H][Ile5,6]deltorphin 2 from delta opioid receptor in Wistar rat brain membranes. Type of data set: cell membranes. The settings on record: Membrane. Summed up:
(§2)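 Competitive displacement in crude rat brain membrane preparation, with the test peptide at a range of concentrations. Ki is calculated from EC50 by Cheng–Prusoff, Ki = EC50/(1+[ligand]/Kd), using Kd values from the literature. Means ± SEM, n ≥ 3.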

Data set [2] deals with Delta-type opioid receptor (Rattus norvegicus, UniProt P33533). The description is as §1. The data set is classed as cell membranes, Membrane. Summed up: as §2
Delta-type opioid receptor, sequence (P33533 whole entry): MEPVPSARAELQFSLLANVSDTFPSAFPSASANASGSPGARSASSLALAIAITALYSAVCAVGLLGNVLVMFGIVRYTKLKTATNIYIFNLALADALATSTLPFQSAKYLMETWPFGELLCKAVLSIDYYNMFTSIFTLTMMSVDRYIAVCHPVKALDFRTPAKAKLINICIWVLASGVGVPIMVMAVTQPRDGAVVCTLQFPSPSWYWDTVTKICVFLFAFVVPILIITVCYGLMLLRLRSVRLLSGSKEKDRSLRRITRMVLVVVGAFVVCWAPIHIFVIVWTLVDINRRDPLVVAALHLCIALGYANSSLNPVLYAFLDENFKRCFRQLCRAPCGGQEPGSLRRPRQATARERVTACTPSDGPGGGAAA
Data set [3] deals with T1, Mu-type opioid receptor (Rattus norvegicus, UniProt P33535). The data set is classed as cell membranes, Wistar, Membrane.
T1 sequence (P33535 whole entry): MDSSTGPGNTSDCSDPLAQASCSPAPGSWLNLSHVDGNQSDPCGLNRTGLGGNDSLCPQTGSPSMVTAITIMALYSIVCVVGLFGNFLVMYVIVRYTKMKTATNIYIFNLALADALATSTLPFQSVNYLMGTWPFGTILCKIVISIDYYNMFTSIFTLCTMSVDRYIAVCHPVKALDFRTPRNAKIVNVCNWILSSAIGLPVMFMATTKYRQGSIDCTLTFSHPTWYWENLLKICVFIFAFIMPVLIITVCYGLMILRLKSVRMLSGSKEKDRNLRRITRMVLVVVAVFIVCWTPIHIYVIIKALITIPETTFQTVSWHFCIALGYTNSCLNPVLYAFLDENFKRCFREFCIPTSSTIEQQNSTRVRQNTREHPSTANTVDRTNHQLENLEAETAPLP
The nature of data set [4]: Half life in Wistar rat brain homogenate. The data set is classed as ADME, tissue-based. The gist of the method: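 Peptide incubated in crude rat brain membrane homogenate with a protein content of 4.7 mg/mL, and its disappearance followed over time. Half-life is calculated from pseudo-first-order kinetics. Means of at least three individual experiments ± SEM.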
The target of data set [5] is T1, Mu-type opioid receptor. Briefly: Agonist activity at mu opioid receptor in Wistar rat brain membranes after 60 mins by [35S]GTPgammaS binding assay. Type of data set: functional, cell membranes, Membrane.

Delta-type opioid receptor (Rattus norvegicus), sequence (P33533 whole entry): as the sequence (P33533 whole entry) above

On to `NC(=O)[C@H](Cc1ccccc1)NC(=O)[C@H](Cc1ccccc1)NC(=O)[C@@H]1CC=C[C@@H]1NC(=O)[C@@H](N)Cc1ccc(O)cc1`, for which the Activity entry in data set [1] was “Dose-dependent effect”. The compound further yielded a Ki in data set [2] greater than 10000 nM.
Consider `NC(=O)[C@H](Cc1ccccc1)NC(=O)[C@H](Cc1ccccc1)NC(=O)[C@@H]1C[C@@H](O)CN1C(=O)[C@@H](N)Cc1ccc(O)cc1`, for which the figures for the Ki (at Mu-type opioid receptor [3]; in data set [2]) were 44 nM and greater than 10000 nM, respectively. In data set [1], the Activity entry was “Dose-dependent effect”. The half-life in data set [4] worked out at 17 min. On Mu-type opioid receptor [5], this compound had an EC50 of 66 nM.
As to `NC(=O)[C@H](Cc1ccccc1)NC(=O)[C@H](Cc1ccccc1)NC(=O)[C@H]1CC=C[C@H]1NC(=O)[C@@H](N)Cc1ccc(O)cc1`, the Activity result in data set [1] is “Dose-dependent effect”. In data set [2], this compound displayed an inhibitory constant (Ki) of 9930 nM. Also, the half-life in data set [4] was greater than 1200 min.
With `NC(=O)[C@H](Cc1ccccc1)NC(=O)[C@H](Cc1ccccc1)NC(=O)C[C@@H]1CCCN1C(=O)[C@@H](N)Cc1ccc(O)cc1`, the figures for the Ki (at Mu-type opioid receptor [3]; in data set [2]) were 27 nM and greater than 10000 nM, respectively. In addition, the Activity result in data set [1] is “Dose-dependent effect”. Besides, the half-life in data set [4] worked out at 34 min. Also, a half-maximal effect at Mu-type opioid receptor [5] (EC50) was put at 845 nM.
In the case of `NC(=O)[C@H](Cc1ccccc1)NC(=O)[C@H](Cc1ccccc1)NC(=O)[C@@H]1CC=CC[C@@H]1NC(=O)[C@@H](N)Cc1ccc(O)cc1`, the Activity result in data set [1] was “Dose-dependent effect”. The compound also gave a Ki in data set [2] greater than 10000 nM.
Consider `NC(=O)[C@H](Cc1ccccc1)NC(=O)[C@H](Cc1ccccc1)NC(=O)[C@H]1CC=CC[C@H]1NC(=O)[C@@H](N)Cc1ccc(O)cc1`, for which the Activity entry in data set [1] is “Dose-dependent effect”. In addition, the Ki in data set [2] was found to be 1030 nM. Moreover, the half-life in data set [4] is greater than 1200 min.
Turning to `NC(=O)[C@H](Cc1ccccc1)NC(=O)[C@H](Cc1ccccc1)NC(=O)[C@@H]1CCCN1C(=O)[C@@H](N)Cc1ccc(O)cc1` [ENDOMORPHIN 2], the Activity entry in data set [1] was “Dose-dependent effect”. In data set [4], this compound displayed a half-life of 5.8 min.

Values taken from ChEMBL document CHEMBL2177071, “The effect of Pro(2) modifications on the structural and pharmacological properties of endomorphin-2” (J Med Chem, 2012).
